Each block holds one molecule with its values, some of them ahead of it.
What was measured:
SK-MEL-5 = test: Growth inhibition of human SK-MEL-5 cells; format: functional
Outline: (§1)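 Run by the US National Cancer Institute in vitro screen against a panel of 53–57 human tumor cell lines. GI₅₀ is defined as the molar concentration inhibiting 50% net cell growth. TGI is the concentration giving total growth inhibition.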

A498 = test: Growth inhibition of human A498 cells; format: functional; outline: as §1
Malme-3M = test: Growth inhibition of human MALME-3M cells; format: functional; outline: as §1
M14 = test: Growth inhibition of human M14 cells; format: functional; outline: as §1
[1] = target: T1, Human immunodeficiency virus type 1 integrase (Human immunodeficiency virus 1, UniProt Q7ZJM1); test: Inhibition of HIV1 integrase 3' processing activity
T1 sequence (Q7ZJM1 whole entry): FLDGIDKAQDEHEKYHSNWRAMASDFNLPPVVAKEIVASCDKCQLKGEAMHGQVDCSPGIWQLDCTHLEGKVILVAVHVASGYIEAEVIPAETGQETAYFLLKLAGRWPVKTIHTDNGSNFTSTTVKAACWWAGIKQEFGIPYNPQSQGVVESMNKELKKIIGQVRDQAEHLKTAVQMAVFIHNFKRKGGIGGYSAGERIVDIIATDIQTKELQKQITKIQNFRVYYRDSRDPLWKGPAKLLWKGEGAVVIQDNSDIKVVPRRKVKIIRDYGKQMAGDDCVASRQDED
Outline: (§2)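 HIV-1 integrase (200 nM final) preincubated 30 min at 30 °C with inhibitor in buffer (pH 7.2 MOPS, NaCl, HEPES, EDTA, DTT, 10% glycerol, 7.5 mM MnCl₂, 0.1 mg/ml BSA, 2-mercaptoethanol, 10% DMSO). 20 nM 5'-³²P-labeled linear oligonucleotide substrate then added for 1 h. Quenched with formamide loading dye; products resolved on denaturing 20% polyacrylamide/urea gel. IC₅₀ reported for each step.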

[2] = target: T1, Human immunodeficiency virus type 1 integrase; test: Inhibition of HIV1 integrase strand transfer activity; outline: as §2
EKVX = test: Growth inhibition of human EKVX cells; format: functional; outline: as §1
SF-268 [3] = test: (§3) Growth inhibition of human SF268 cells; format: functional; outline: as §1
NCI-H522 = test: Growth inhibition of human NCI-H522 cells; format: functional; outline: as §1
SNB-19 = test: Growth inhibition of human SNB19 cells; format: functional; outline: as §1
SNB-75 = test: Growth inhibition of human SNB75 cells; format: functional; outline: as §1
UACC-62 = test: Growth inhibition of human UACC62 cells; format: functional; outline: as §1
SF-268 [4] = test: as §3; format: functional; outline: as §1; remark: listed apart in the source
MOLT-4 = test: Growth inhibition of human MOLT4 cells; format: functional; outline: as §1
SR = test: Growth inhibition of human SR cells; format: functional; outline: as §1
LOX IMVI = test: Growth inhibition of human LOX IMVI cells; format: functional; conditions: for GI50 / TGI: Homo sapiens, LOX IMVI; outline: as §1
BT-549 = test: Growth inhibition of human BT549 cells; format: functional; outline: as §1
T47D = test: Growth inhibition of human T47D cells; format: functional; outline: as §1
CCRF-CEM = test: Growth inhibition of human CCRF-CEM cells; format: functional; outline: as §1
HOP-62 = test: Growth inhibition of human HOP62 cells; format: functional; outline: as §1
NCI-H322M = test: Growth inhibition of human NCI-H322M cells; format: functional; outline: as §1
HCC 2998 = test: Growth inhibition of human HCC2998 cells; format: functional; outline: as §1
KM12 = test: Growth inhibition of human KM12 cells; format: functional; outline: as §1
SN12C = test: Growth inhibition of human SN12C cells; format: functional; outline: as §1
HCT-116 = test: Growth inhibition of human HCT116 cells; format: functional; outline: as §1

GI50 (SK-MEL-5): > 100 µM
IC50 [1]: 9 µM
IC50 [2]: 6 µM
GI50 (NCI-H522): > 100 µM
GI50 (MOLT-4): > 100 µM
GI50 (BT-549): > 100 µM
GI50 (T47D): > 100 µM
GI50 (CCRF-CEM): > 100 µM
GI50 (NCI-H322M): > 100 µM
GI50 (HCC 2998): > 100 µM
GI50 (HCT-116): > 100 µM
SMILES: Cc1cc(S(=O)(=O)Nc2nc3cc(-c4ccccc4)sc3c(=O)n2Cc2ccccc2)c(S)cc1Cl
GI50 (A498): > 100 µM
GI50 (Malme-3M): > 100 µM
GI50 (M14): > 100 µM
GI50 (EKVX): > 100 µM
GI50 (SF-268 [3]): > 100 µM
GI50 (SNB-19): > 100 µM
GI50 (SNB-75): > 100 µM
GI50 (UACC-62): > 100 µM
GI50 (SF-268 [4]): > 100 µM
GI50 (SR): > 100 µM
GI50 (LOX IMVI): > 100 µM
GI50 (HOP-62): > 100 µM
GI50 (KM12): > 100 µM
GI50 (SN12C): > 100 µM

IC50 [1]: > 100 µM
IC50 [2]: 78 µM
SMILES: Cc1cc(S(=O)(=O)Nc2nc3cscc3c(=O)[nH]2)c(SCc2ccccc2)cc1Cl

IC50 [1]: 80 µM
IC50 [2]: 31 µM
GI50 (MOLT-4): 3.9 µM
GI50 (T47D): 4.5 µM
GI50 (CCRF-CEM): 14 µM
GI50 (NCI-H322M): 18.2 µM
GI50 (HCC 2998): 18.9 µM
SMILES: Cc1cc(S(=O)(=O)Nc2nc3cscc3c(=O)n2Cc2ccccc2)c(S)cc1Cl
TGI (MOLT-4): 32.5 µM
GI50 (LOX IMVI): 18.2 µM
TGI (LOX IMVI): 51.6 µM
TGI (T47D): 40.8 µM
TGI (CCRF-CEM): 47.6 µM
GI50 (HOP-62): 16.5 µM
TGI (HOP-62): 39.3 µM
TGI (NCI-H322M): 45.9 µM
TGI (HCC 2998): 68.5 µM
GI50 (KM12): 19.9 µM
TGI (KM12): 74.7 µM
GI50 (SN12C): 16.6 µM
TGI (SN12C): 54.5 µM

IC50 [1]: > 100 µM
IC50 [2]: > 100 µM
SMILES: Cc1cc(S(=O)(=O)Nc2nc3n[nH]cc3c(=O)n2N)c(S)cc1Cl

IC50 [1]: 4.79 µM
IC50 [2]: 4.9 µM
SMILES: Cc1cc(S(=O)(=O)Nc2nc(N)n[nH]2)c(S)cc1Cl

IC50 [1]: 65 µM
IC50 [2]: 53 µM
SMILES: Cc1cc(S(=O)(=O)Nc2nc3ccsc3c(=O)n2N)c(S)cc1Cl

IC50 [1]: 55 µM
IC50 [2]: 39 µM
SMILES: Cc1cc(S(=O)(=O)Nc2nc3sc(C)c(C)c3c(=O)n2N)c(S)cc1Cl

IC50 [1]: > 100 µM
IC50 [2]: > 100 µM
SMILES: NC(=O)c1cc(S(=O)(=O)Nc2nc3ccccc3c(=O)[nH]2)c(SCc2ccccc2)cc1Cl

IC50 [1]: > 100 µM
IC50 [2]: 83 µM
SMILES: Cc1cc(S(=O)(=O)Nc2nc3ccccc3c(=O)[nH]2)c(SCc2ccccc2)cc1Cl

IC50 [1]: 47 µM
IC50 [2]: 33 µM
SMILES: Cc1cc(S(=O)(=O)Nc2nc3cc(Cl)ccc3c(=O)[nH]2)c(SCc2ccccc2)cc1Cl

IC50 [1]: > 100 µM
IC50 [2]: > 100 µM
SMILES: COc1cc2nc(NS(=O)(=O)c3cc(C)c(Cl)cc3S)n(N)c(=O)c2cc1OC

IC50 [1]: 78 µM
IC50 [2]: 42 µM
GI50 (MOLT-4): 18.6 µM
GI50 (BT-549): 15.7 µM
GI50 (T47D): 15 µM
SMILES: Cc1cc(S(=O)(=O)Nc2nc3ccccc3c(=O)n2Cc2ccco2)c(S)cc1Cl
GI50 (SNB-19): < 0.01 µM
TGI (SNB-19): 88.8 µM
TGI (MOLT-4): 70.6 µM
GI50 (SR): 19.5 µM
TGI (SR): 40.7 µM
growth inhibitory concentration (LOX IMVI): 16.1 µM
TGI (LOX IMVI): 59.3 µM
TGI (BT-549): 51.9 µM
TGI (T47D): 81.4 µM

IC50 [1]: > 100 µM
IC50 [2]: 93 µM
SMILES: COc1ccc(NC(=O)c2cc(S(=O)(=O)Nc3nc4ccccc4c(=O)[nH]3)c(SCc3ccccc3)cc2Cl)cc1

IC50 [1]: 60 µM
IC50 [2]: 35 µM
SMILES: Cc1cc(S(=O)(=O)Nc2nc3cc(C(C)(C)C)sc3c(=O)n2N)c(S)cc1Cl
